Values after ≈ are worked out from the molar mass of the structure shown.
How the values were obtained:
Type in all cases: functional
[1] = test system: Streptococcus pneumoniae; test: Antibacterial activity against macrolide-resistant Streptococcus pneumoniae harboring mef(A) gene after overnight incubation by agar dilution method
In short: (§1)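 Agar dilution MICs on Mueller-Hinton agar with 5% sheep blood. Inoculum 10^4 CFU/spot, incubated overnight at 35°C in ambient air. Clinical S. pneumoniae or group A streptococcal isolates; resistance genotypes (erm(B), erm(A), mef(A)/mef(E)) were assigned by PCR. S. pneumoniae ATCC 49619 served as QC strain in each run. Range, MIC50 and MIC90 reported per phenotype group.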

[2] = test system: Streptococcus pyogenes; test: Antibacterial activity against macrolide-resistant Streptococcus pyogenes harboring erm(A) gene after overnight incubation by agar dilution method; in short: as §1
[3] = test system: Streptococcus pyogenes; test: Antibacterial activity against Streptococcus pyogenes harboring erm(A) gene after overnight incubation by agar dilution method
In short: (§2)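 Clinical isolates collected 1998–2008, with macrolide-resistance genes confirmed by PCR. MICs by agar dilution on Mueller-Hinton agar with 5% sheep blood. Inoculum 10^4 CFU/spot, incubated overnight at 35°C in ambient air. S. pneumoniae ATCC 49619 was the quality-control strain in every run.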

[4] = test system: Streptococcus pneumoniae; test: Antibacterial activity against quinolone-susceptible Streptococcus pneumoniae after overnight incubation by agar dilution method
In short: (§3)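 Agar dilution on Mueller-Hinton agar supplemented with 5% sheep blood. Inoculum 10^4 CFU/spot, incubated overnight at 35°C in ambient air. Test strains were clinical pneumococcal isolates. S. pneumoniae ATCC 49619 was included as the quality control strain in each run. MIC range, MIC50 and MIC90 were reported for each susceptibility category.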

[5] = test system: Streptococcus pneumoniae; test: Antibacterial activity against macrolide-susceptible Streptococcus pneumoniae after overnight incubation by agar dilution method; in short: as §1
[6] = test system: Streptococcus pneumoniae; test: Antibacterial activity against penicillin-susceptible Streptococcus pneumoniae after overnight incubation by agar dilution method; in short: as §3
[7] = test system: Streptococcus pyogenes; test: Antibacterial activity against Streptococcus pyogenes harboring mutation in L4 ribosomal protein after overnight incubation by agar dilution method; in short: as §2
[8] = test system: Streptococcus pyogenes; test: Antibacterial activity against macrolide-susceptible Streptococcus pyogenes after overnight incubation by agar dilution method
In short: (§4)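 Agar dilution on Mueller-Hinton agar supplemented with 5% sheep blood, inoculum 10^4 CFU/spot, read after overnight incubation at 35°C in ambient air. Clinical isolates with defined genotypes; S. pneumoniae ATCC 49619 quality control strain included in each run. MIC50/MIC90 are MICs inhibiting 50% and 90% of isolates.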

[9] = test system: Streptococcus pneumoniae; test: Antibacterial activity against Streptococcus pneumoniae harboring mef(A) gene after overnight incubation by agar dilution method; in short: as §2
[10] = test system: Streptococcus pneumoniae; test: Antibacterial activity against penicillin-intermediate Streptococcus pneumoniae after overnight incubation by agar dilution method; in short: as §4
[11] = test system: Streptococcus pyogenes; test: Antibacterial activity against Streptococcus pyogenes harboring mef(A) gene after overnight incubation by agar dilution method; in short: as §2
[12] = test system: Streptococcus pyogenes; test: Antibacterial activity against macrolide-resistant Streptococcus pyogenes harboring erm(B) gene after overnight incubation by agar dilution method; in short: as §1
[13] = test system: Streptococcus pneumoniae; test: Antibacterial activity against quinolone-resistant Streptococcus pneumoniae after overnight incubation by agar dilution method; in short: as §3
[14] = test system: Streptococcus pyogenes; test: Antibacterial activity against Streptococcus pyogenes harboring erm(B) gene after overnight incubation by agar dilution method; in short: as §2
[15] = test system: Streptococcus pyogenes; test: Antibacterial activity against macrolide-resistant Streptococcus pyogenes harboring mef(A) gene after overnight incubation by agar dilution method; in short: as §1
[16] = test system: Streptococcus pneumoniae; test: Antibacterial activity against Streptococcus pneumoniae harboring mutation in 23S rRNA after overnight incubation by agar dilution method; in short: as §2
[17] = test system: Streptococcus pneumoniae; test: Antibacterial activity against Streptococcus pneumoniae harboring erm(A) gene after overnight incubation by agar dilution method; in short: as §2
[18] = test system: Streptococcus pneumoniae; test: Antibacterial activity against penicillin-resistant Streptococcus pneumoniae after overnight incubation by agar dilution method; in short: as §3
[19] = test system: Streptococcus pneumoniae; test: Antibacterial activity against Streptococcus pneumoniae harboring erm(B) gene after overnight incubation by agar dilution method; in short: as §2
[20] = test system: Streptococcus pneumoniae; test: Antibacterial activity against macrolide-resistant Streptococcus pneumoniae harboring erm(B) gene after overnight incubation by agar dilution method; in short: as §1
[21] = test system: Streptococcus pneumoniae; test: Antibacterial activity against Streptococcus pneumoniae harboring erm(B) and mef(A) gene after overnight incubation by agar dilution method; in short: as §2
[22] = test system: Streptococcus pneumoniae; test: Antibacterial activity against macrolide-resistant Streptococcus pneumoniae harboring erm(B) and mef(A) gene after overnight incubation by agar dilution method; in short: as §1
[23] = test system: Streptococcus pneumoniae; test: Antibacterial activity against macrolide-resistant Streptococcus pneumoniae harboring mutation in L4 ribosomal protein after overnight incubation by agar dilution method; in short: as §1
[24] = test system: Streptococcus pneumoniae; test: Antibacterial activity against Streptococcus pneumoniae harboring mutation in L4 ribosomal protein after overnight incubation by agar dilution method; in short: as §2

## CC[C@H]1OC(=O)[C@H](C)[C@@H](O[C@H]2C[C@@](C)(OC)[C@@H](O)[C@H](C)O2)[C@H](C)[C@@H](O[C@@H]2O[C@H](C)C[C@H](N(C)C)[C@H]2O)[C@](C)(O)C[C@@H](C)C(=O)[C@H](C)[C@@H](O)[C@]1(C)O [ERYTHROMYCIN]
[1]
  MIC50: 4 µg/mL (≈ 5.45 µM)
  MIC90: 32 µg/mL (≈ 43.6 µM)
[2]
  MIC50: 4 µg/mL (≈ 5.45 µM)
  MIC90: > 64 µg/mL
[3]
  MIC50: 4 µg/mL (≈ 5.45 µM)
  MIC90: > 64 µg/mL
[4]
  MIC50: > 64 µg/mL
  MIC90: > 64 µg/mL
[5]
  MIC50: 0.06 µg/mL (≈ 0.0818 µM)
  MIC90: 0.125 µg/mL (≈ 0.17 µM)
[6]
  MIC50: 4 µg/mL (≈ 5.45 µM)
  MIC90: > 64 µg/mL
[7]
  MIC: 2 µg/mL (≈ 2.73 µM)
[8]
  MIC50: 0.06 µg/mL (≈ 0.0818 µM)
  MIC90: 0.125 µg/mL (≈ 0.17 µM)
[9]
  MIC50: 4 µg/mL (≈ 5.45 µM)
  MIC90: 32 µg/mL (≈ 43.6 µM)
[10]
  MIC50: > 64 µg/mL
  MIC90: > 64 µg/mL
[11]
  MIC50: 16 µg/mL (≈ 21.8 µM)
  MIC90: 32 µg/mL (≈ 43.6 µM)
[12]
  MIC50: > 64 µg/mL
  MIC90: > 64 µg/mL
[13]
  MIC50: 0.06 µg/mL (≈ 0.0818 µM)
[14]
  MIC50: > 64 µg/mL
  MIC90: > 64 µg/mL
[15]
  MIC50: 16 µg/mL (≈ 21.8 µM)
  MIC90: 32 µg/mL (≈ 43.6 µM)
[16]
  MIC: 8 µg/mL (≈ 10.9 µM)
[17]
  MIC: 2 µg/mL (≈ 2.73 µM)

## C[C@H]1COc2c(N3CCN(C)CC3)c(F)cc3c(=O)c(C(=O)O)cn1c23.C[C@H]1COc2c(N3CCN(C)CC3)c(F)cc3c(=O)c(C(=O)O)cn1c23.O [LEVOFLOXACIN]
[1]
  MIC50: 1 µg/mL
  MIC90: 2 µg/mL
[2]
  MIC50: 0.5 µg/mL
  MIC90: 1 µg/mL
[3]
  MIC50: 0.5 µg/mL
  MIC90: 1 µg/mL
[4]
  MIC50: 1 µg/mL
  MIC90: 2 µg/mL
[5]
  MIC50: 1 µg/mL
  MIC90: 16 µg/mL
[6]
  MIC50: 1 µg/mL
  MIC90: 16 µg/mL
[7]
  MIC: 0.5 µg/mL
[8]
  MIC50: 0.5 µg/mL
  MIC90: 0.5 µg/mL
[18]
  MIC50: 1 µg/mL
  MIC90: 2 µg/mL
[9]
  MIC50: 1 µg/mL
  MIC90: 2 µg/mL
[10]
  MIC50: 1 µg/mL
  MIC90: 2 µg/mL
[11]
  MIC50: 0.5 µg/mL
  MIC90: 1 µg/mL
[12]
  MIC50: 0.5 µg/mL
  MIC90: 1 µg/mL
[19]
  MIC50: 1 µg/mL
  MIC90: 2 µg/mL
[20]
  MIC50: 1 µg/mL
  MIC90: 2 µg/mL
[21]
  MIC50: 1 µg/mL
  MIC90: 16 µg/mL
[13]
  MIC50: 16 µg/mL
  MIC90: 16 µg/mL
[14]
  MIC50: 0.5 µg/mL
  MIC90: 1 µg/mL
[15]
  MIC50: 0.5 µg/mL
  MIC90: 1 µg/mL
[16]
  MIC: 0.06 µg/mL
[22]
  MIC50: 1 µg/mL
  MIC90: 16 µg/mL
[23]
  MIC50: 1 µg/mL
  MIC90: 2 µg/mL
[24]
  MIC50: 1 µg/mL
  MIC90: 2 µg/mL

## COc1c(N2C[C@@H]3CCCN[C@@H]3C2)c(F)cc2c(=O)c(C(=O)O)cn(C3CC3)c12 [MOXIFLOXACIN]
[1]
  MIC50: 0.25 µg/mL (≈ 0.623 µM)
  MIC90: 0.5 µg/mL (≈ 1.25 µM)
[2]
  MIC50: 0.25 µg/mL (≈ 0.623 µM)
  MIC90: 0.25 µg/mL (≈ 0.623 µM)
[3]
  MIC50: 0.25 µg/mL (≈ 0.623 µM)
  MIC90: 0.25 µg/mL (≈ 0.623 µM)
[6]
  MIC50: 0.5 µg/mL (≈ 1.25 µM)
  MIC90: 4 µg/mL (≈ 9.96 µM)
[7]
  MIC: 0.25 µg/mL (≈ 0.623 µM)
[8]
  MIC50: 0.25 µg/mL (≈ 0.623 µM)
  MIC90: 0.25 µg/mL (≈ 0.623 µM)
[12]
  MIC50: 0.25 µg/mL (≈ 0.623 µM)
  MIC90: 0.25 µg/mL (≈ 0.623 µM)
[19]
  MIC50: 0.25 µg/mL (≈ 0.623 µM)
  MIC90: 0.5 µg/mL (≈ 1.25 µM)
[20]
  MIC50: 0.25 µg/mL (≈ 0.623 µM)
  MIC90: 0.5 µg/mL (≈ 1.25 µM)
[13]
  MIC50: 4 µg/mL (≈ 9.96 µM)
  MIC90: 4 µg/mL (≈ 9.96 µM)
[14]
  MIC50: 0.25 µg/mL (≈ 0.623 µM)
  MIC90: 0.25 µg/mL (≈ 0.623 µM)
[16]
  MIC: 0.25 µg/mL (≈ 0.623 µM)
[17]
  MIC: 0.25 µg/mL (≈ 0.623 µM)

## CC1(C)S[C@@H]2[C@H](NC(=O)Cc3ccccc3)C(=O)N2[C@H]1C(=O)O [PENICILLIN G]
[1]
  MIC50: 0.125 µg/mL (≈ 0.374 µM)
  MIC90: 4 µg/mL (≈ 12 µM)
[2]
  MIC50: 0.015 µg/mL (≈ 0.0449 µM)
  MIC90: 0.015 µg/mL (≈ 0.0449 µM)
[3]
  MIC50: 0.015 µg/mL (≈ 0.0449 µM)
  MIC90: 0.015 µg/mL (≈ 0.0449 µM)
[4]
  MIC50: 1 µg/mL (≈ 2.99 µM)
  MIC90: 4 µg/mL (≈ 12 µM)
[5]
  MIC50: 1 µg/mL (≈ 2.99 µM)
  MIC90: 2 µg/mL (≈ 5.98 µM)
[6]
  MIC50: 0.03 µg/mL (≈ 0.0897 µM)
  MIC90: 0.06 µg/mL (≈ 0.179 µM)
[7]
  MIC: 0.015 µg/mL (≈ 0.0449 µM)
[8]
  MIC50: 0.015 µg/mL (≈ 0.0449 µM)
  MIC90: 0.015 µg/mL (≈ 0.0449 µM)
[18]
  MIC50: 4 µg/mL (≈ 12 µM)
  MIC90: 8 µg/mL (≈ 23.9 µM)
[9]
  MIC50: 0.125 µg/mL (≈ 0.374 µM)
  MIC90: 4 µg/mL (≈ 12 µM)
[10]
  MIC50: 0.5 µg/mL (≈ 1.5 µM)
  MIC90: 1 µg/mL (≈ 2.99 µM)
[11]
  MIC50: 0.015 µg/mL (≈ 0.0449 µM)
  MIC90: 0.03 µg/mL (≈ 0.0897 µM)
[12]
  MIC50: 0.015 µg/mL (≈ 0.0449 µM)
  MIC90: 0.015 µg/mL (≈ 0.0449 µM)
[19]
  MIC50: 1 µg/mL (≈ 2.99 µM)
  MIC90: 4 µg/mL (≈ 12 µM)
[20]
  MIC50: 1 µg/mL (≈ 2.99 µM)
  MIC90: 4 µg/mL (≈ 12 µM)
[21]
  MIC50: 2 µg/mL (≈ 5.98 µM)
  MIC90: 4 µg/mL (≈ 12 µM)
[13]
  MIC50: 0.25 µg/mL (≈ 0.748 µM)
  MIC90: 4 µg/mL (≈ 12 µM)
[14]
  MIC50: 0.015 µg/mL (≈ 0.0449 µM)
  MIC90: 0.015 µg/mL (≈ 0.0449 µM)
[15]
  MIC50: 0.015 µg/mL (≈ 0.0449 µM)
  MIC90: 0.03 µg/mL (≈ 0.0897 µM)
[16]
  MIC: 0.015 µg/mL (≈ 0.0449 µM)
[22]
  MIC50: 2 µg/mL (≈ 5.98 µM)
  MIC90: 4 µg/mL (≈ 12 µM)
[17]
  MIC: 0.03 µg/mL (≈ 0.0897 µM)
[23]
  MIC50: 4 µg/mL (≈ 12 µM)
  MIC90: 16 µg/mL (≈ 47.8 µM)
[24]
  MIC50: 4 µg/mL (≈ 12 µM)
  MIC90: 16 µg/mL (≈ 47.8 µM)
